Experiments:
[1] = tested on: HT-29; experiment: Antitumor activity against HT29 cells expressing mutated p53; type: functional, cell-based; settings: Homo sapiens
Summary of the method: (§1)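 Compounds tested as tri(methanesulfonate) salts, soluble in water and dilute buffers. Human tumour cells carrying wild-type or mutated p53 were exposed for 5 days, and viability was read by MTT assay. GI50, TGI and LC50 were calculated from the MTT data. Values are means ± SD of at least three independent experiments, with coefficients of variation of 10–20%.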

[2] = tested on: RPMI-8226; experiment: Antitumor activity against human RPMI-8226 cells after 48 hrs; type: functional; settings: RPMI-8226, 48 h
Summary of the method: (§2)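 Tested in the NCI 60 human tumour cell line screen, with continuous drug exposure for 48 h. Values include LC50 derived from the screen.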

[3] = tested on: SK-MEL-2; experiment: Antitumor activity against human SK-MEL-2 cells after 48 hrs; type: functional; settings: SK-MEL-2, 48 h; summary of the method: as §2
[4] = Antitumor activity against human […] cells after 48 hrs; type: functional; summary of the method: as §2
[5] = tested on: RKO; experiment: Antitumor activity against human RKO cells expressing wild type p53; type: functional; settings: read-out: LC50 (the source's name); summary of the method: as §1
[6] = tested on: MDA-MB-435; experiment: Antitumor activity against human MDA-MB-435 cells after 48 hrs; type: functional; settings: MDA-MB-435, 48 h; summary of the method: as §2
[7] = tested on: HCT-116; experiment: Growth inhibition of human HCT116 cells after 5 days by MTT assay; type: functional; settings: HCT-116, 120 h
Summary of the method: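 MTT assay after 5 day continuous exposure. GI50, TGI and LC50 calculated from the MTT data. Means ± SD of at least three independent experiments; coefficients of variation 10-20%. Compounds used as tri(methanesulfonate) salts.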

[8] = tested on: HT-29; experiment: Antitumor activity against human HT29 cells after 48 hrs; type: functional; settings: HT-29, 48 h; summary of the method: as §2
[9] = tested on: ACHN; experiment: Antitumor activity against human ACHN cells after 48 hrs; type: functional; summary of the method: as §2
[10] = tested on: OVCAR-5; experiment: Antitumor activity against human OVCAR5 cells after 48 hrs; type: functional; settings: OVCAR-5, 48 h; summary of the method: as §2
[11] = tested on: CAKI-1; experiment: Antitumor activity against human CAKI-1 cells after 48 hrs; type: functional; settings: CAKI-1, 48 h; summary of the method: as §2
[12] = tested on: SW-620; experiment: Antitumor activity against human SW620 cells after 48 hrs; type: functional; settings: SW-620, 48 h
Summary of the method: (§3)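 NCI 60 human tumour cell line screen; 48 h continuous drug exposure. Compounds tested as tri(methanesulfonate) salts, soluble in water and dilute buffers. Dilute solutions are light-sensitive and adsorb to glass or quartz.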

[13] = tested on: SK-MEL-28; experiment: Antitumor activity against human SK-MEL-28 cells after 48 hrs; type: functional; settings: SK-MEL-28, 48 h; summary of the method: as §2
[14] = tested on: IGROV-1; experiment: Antitumor activity against human IGROV1 cells after 48 hrs; type: functional; settings: IGROV-1, 48 h; summary of the method: as §2
[15] = tested on: SF-539; experiment: Antitumor activity against human SF539 cells after 48 hrs; type: functional; settings: SF-539, 48 h; summary of the method: as §2
[16] = tested on: NCI-H460; experiment: Antitumor activity against human NCI-H460 cells after 48 hrs; type: functional; settings: NCI-H460, 48 h; summary of the method: as §2
[17] = tested on: T47D; experiment: Antitumor activity against human T47D cells after 48 hrs; type: functional; summary of the method: as §3
[18] = tested on: HCT-15; experiment: Antitumor activity against human HCT15 cells after 48 hrs; type: functional; settings: HCT-15, 48 h; summary of the method: as §2
[19] = tested on: 786-0; experiment: Antitumor activity against human 786-0 cells after 48 hrs; type: functional; settings: 786-0, 48 h; summary of the method: as §2
[20] = Antitumor activity against human NCI-H322 cells after 48 hrs; type: functional; settings: NCI-H322, 48 h; summary of the method: as §2
[21] = tested on: SF-295; experiment: Antitumor activity against human SF295 cells after 48 hrs; type: functional; settings: SF-295, 48 h; summary of the method: as §2
[22] = tested on: TK-10; experiment: Antitumor activity against human TK10 cells after 48 hrs; type: functional; settings: TK-10, 48 h; summary of the method: as §3
[23] = tested on: SNB-75; experiment: Antitumor activity against human SNB75 cells after 48 hrs; type: functional; settings: SNB-75, 48 h; summary of the method: as §3
[24] = Antitumor activity against human 10.05 cells expressing mutated p53; type: functional, cell-based; summary of the method: as §1
[25] = tested on: UACC-62; experiment: Antitumor activity against human UACC62 cells after 48 hrs; type: functional; settings: UACC-62, 48 h; summary of the method: as §3
[26] = Antitumor activity against human HL60 (TB) cells after 48 hrs; type: functional, HL-60(TB); settings: HL-60, 48 h; summary of the method: as §2
[27] = Drug level in NCR nu/nu mouse plasma at 20 mg/kg, iv after 8 hrs; type: ADME, organism-based; set-up: dose 20 mg/kg, route intravenous
Summary of the method: (§4)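 Single i.v. dose of 20 mg/kg to ncr nu/nu mice and an F344 rat. Plasma concentrations followed over time and fitted by nonlinear regression to give distribution and elimination phases, AUC and apparent volumes of distribution. Detection limit 50 nM.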

[28] = Drug level in F344 rat plasma at 20 mg/kg, iv after 4 hrs; type: ADME, organism-based; set-up: dose 20 mg/kg, route intravenous; summary of the method: as §4
[29] = tested on: Malme-3M; experiment: Antitumor activity against human MALME-3M cells after 48 hrs; type: functional; summary of the method: as §2
[30] = tested on: UO-31; experiment: Antitumor activity against human UO31 cells after 48 hrs; type: functional; settings: UO-31, 48 h; summary of the method: as §3
[31] = tested on: HCC 2998; experiment: Antitumor activity against human HCC2998 cells after 48 hrs; type: functional; settings: HCC 2998, 48 h; summary of the method: as §2
[32] = tested on: COLO 205; experiment: Antitumor activity against human Colo205 cells expressing mutated p53; type: functional, cell-based; summary of the method: as §1
[33] = tested on: HOP-92; experiment: Antitumor activity against human HOP92 cells after 48 hrs; type: functional; settings: HOP-92, 48 h; summary of the method: as §2
[34] = tested on: SK-MEL-5; experiment: Antitumor activity against human SK-MEL-5 cells after 48 hrs; type: functional; settings: SK-MEL-5, 48 h; summary of the method: as §2
[35] = read-out: Log LC50 (the source's name) (converted)

## COc1ccc2c(c1)c(=O)c1c(NCCCN3CCN(CCCN4C(=O)c5cccc6cc([N+](=O)[O-])cc(c56)C4=O)CC3)ccc3ncn2c31.CS(=O)(=O)O
[1]
  IC50: 80 nM
[2]
  GI50: 4.07 nM
[2]; [35]
  CC50: > 1000 nM
[2]; read-out: Log TGI (converted)
  TGI: > 1000 nM
[3]
  GI50: 27.5 nM
[3]; [35]
  CC50: > 1000 nM
[3]; read-out: Log TGI (converted)
  TGI: > 1000 nM
[4]
  GI50: 4.79 nM
[4]; [35]
  CC50: > 1000 nM
[4]; read-out: Log TGI (converted)
  TGI: > 1000 nM
[5]
  CC50: 25 nM
[6]
  GI50: 7.41 nM
[6]; [35]
  CC50: > 1000 nM
[6]; read-out: Log TGI (converted)
  TGI: > 1000 nM
[7]
  GI50: 1 nM
  LC50: 30 nM
[8]
  GI50: 2.75 nM
[8]; [35]
  CC50: > 1000 nM
[8]; read-out: Log TGI (converted)
  TGI: 295 nM
[9]
  GI50: 0.407 nM
[9]; [35]
  CC50: > 1000 nM
[9]; read-out: Log TGI (converted)
  TGI: 63.1 nM
[10]
  GI50: 339 nM
[10]; [35]
  CC50: > 1000 nM
[10]; read-out: Log TGI (converted)
  TGI: > 1000 nM
[11]
  GI50: 3.02 nM
[11]; [35]
  CC50: > 1000 nM
[11]; read-out: Log TGI (converted)
  TGI: 40.7 nM
[12]
  GI50: 0.676 nM
[12]; [35]
  CC50: > 1000 nM
[12]; read-out: Log TGI (converted)
  TGI: > 1000 nM
[13]
  GI50: 5.5 nM
[13]; [35]
  CC50: > 1000 nM
[13]; read-out: Log TGI (converted)
  TGI: 933 nM
[14]
  GI50: 3.39 nM
[14]; [35]
  CC50: > 1000 nM
[14]; read-out: Log TGI (converted)
  TGI: 51.3 nM
[15]
  GI50: 2.75 nM
[15]; [35]
  CC50: > 1000 nM
[15]; read-out: Log TGI (converted)
  TGI: 25.1 nM
[16]
  GI50: 2.57 nM
[16]; [35]
  CC50: > 1000 nM
[16]; read-out: Log TGI (converted)
  TGI: > 1000 nM
[17]
  GI50: 8.71 nM
[17]; [35]
  CC50: > 1000 nM
[17]; read-out: Log TGI (converted)
  TGI: > 1000 nM
[18]
  GI50: 3.09 nM
[18]; [35]
  CC50: > 1000 nM
[18]; read-out: Log TGI (converted)
  TGI: > 1000 nM
[19]
  GI50: 5.25 nM
[19]; [35]
  CC50: > 1000 nM
[19]; read-out: Log TGI (converted)
  TGI: > 1000 nM
[20]
  GI50: 5.89 nM
[20]; [35]
  CC50: > 1000 nM
[20]; read-out: Log TGI (converted)
  TGI: 309 nM
[21]
  GI50: 1 nM
[21]; [35]
  CC50: > 1000 nM
[21]; read-out: Log TGI (converted)
  TGI: 79.4 nM
[22]
  GI50: 13.5 nM
[22]; [35]
  CC50: > 1000 nM
[22]; read-out: Log TGI (converted)
  TGI: > 1000 nM
[23]
  GI50: 6.76 nM
[23]; [35]
  CC50: > 1000 nM
[23]; read-out: Log TGI (converted)
  TGI: 214 nM
[24]
  IC50: 90 nM
[25]
  GI50: 3.31 nM
[25]; [35]
  CC50: > 1000 nM
[25]; read-out: Log TGI (converted)
  TGI: 55 nM
[26]
  GI50: 0.159 nM
[26]; [35]
  CC50: > 1000 nM
[27]
  concentration at 8 h: 70 nM
[28]
  concentration at 4 h: 90 nM
[29]
  GI50: 6.03 nM
[29]; [35]
  CC50: > 1000 nM
[29]; read-out: Log TGI (converted)
  TGI: 95.5 nM
[30]
  GI50: 2.69 nM
[30]; [35]
  CC50: > 1000 nM
[30]; read-out: Log TGI (converted)
  TGI: 17.8 nM
[31]
  GI50: 11.5 nM
[31]; [35]
  CC50: > 1000 nM
[31]; read-out: Log TGI (converted)
  TGI: > 1000 nM
[32]
  IC50: 80 nM
[33]
  GI50: 5.13 nM
[33]; [35]
  CC50: > 1000 nM
[33]; read-out: Log TGI (converted)
  TGI: 63.1 nM
[34]
  GI50: 4.9 nM
[34]; [35]
  CC50: 871 nM
[34]; read-out: Log TGI (converted)
  TGI: 43.6 nM
